Source: ChEMBL document CHEMBL4680184, “Simple amphiphilic α-hydrazido acids: Rational design, synthesis, and in vitro bioactivity profile of a novel class of potential antimicrobial compounds” (Eur J Med Chem, 2020)
Values after ≈ are worked out from the molar mass of the structure shown. Active and inactive are the calls of the source. The calls are words filed in the database; no cut-off is given here.

What was measured:
Staphylococcus aureus [1] = experiment: Antibacterial activity against Staphylococcus aureus ATCC 29213 after preincubated with plasma for 6 hrs by broth microdilution method; type: functional, organism-based
Staphylococcus aureus [2] = experiment: Antibacterial activity against Staphylococcus aureus ATCC 29213 assessed as inhibition of visible growth after 24 hrs by broth microdilution method; type: functional
Method in brief: (§1)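 Compounds dissolved in sterile water at the highest achievable concentration, then serially diluted in Mueller-Hinton II broth per CLSI broth microdilution. Strains grown 6 h in BHI, diluted in MHII to 1 × 10^6 cfu/mL final. Aerobic incubation 37 °C, 24 h; tetracycline internal control; bacteria-only growth controls. MIC = lowest concentration with no visible growth; triplicate.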

[3] = Therapeutic index, ratio of HC50 for human erythrocytes to MIC for Staphylococcus aureus ATCC 29213; type: toxicity; conditions: read-out: TI
[4] = Chemical stability of the compound in hydrochloride water at 1 ug/ml assessed as compound degradation after 8 weeks; type: physicochemical; conditions: buffer, 1344 h, at 1 µg/mL
Enterococcus faecalis [5] = experiment: Antibacterial activity against Enterococcus faecalis ATCC 29212 assessed as inhibition of visible growth after 24 hrs by broth microdilution method; type: functional; method in brief: as §1
Enterococcus faecium [6] = experiment: Antibacterial activity against Enterococcus faecium 135562 (35C) assessed as inhibition of visible growth after 24 hrs by broth microdilution method; type: functional; method in brief: as §1
[7] = Hemolytic activity against human erythrocytes measured after 1 hr by microplate reader based spectrophotometric analysis; type: ADME, cell-based, Erythrocyte
Method in brief: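 Heparinized fresh human blood washed three times in PBS pH 7.4 (1000 g, 10 min), resuspended ~20 vol %. Equal volume with 1:2 serial dilutions of compound in PBS, 1 h at 37 °C; PBS and 0.2 vol % Triton X-100 controls. Supernatant diluted 1:60, A350 read. HC50 from three- or four-parameter Hill fit; mean of three replicates.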

[8] = Therapeutic index, ratio of HC50 for human erythrocytes to MIC for Escherichia coli ATCC 25922; type: toxicity; conditions: read-out: TI
[9] = Chemical stability of the compound in pH 7.4 phosphate buffered saline at 1 ug/ml assessed as compound degradation after 8 weeks; type: physicochemical; conditions: buffer, pH 7.4, 1344 h, at 1 µg/mL
[10] = Retention time of the compound by RP-HPLC analysis; type: physicochemical
Method in brief: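 RP-HPLC on C18 column (5 µm, 200 × 4.6 mm), 0.5 mL/min; hydrochlorides at 0.5–1 mg/mL in water:2-propanol 70:30, gradient to 10:90 over 40 min, then 20 min at 10:90. Adjusted retention time = instrumental retention time minus hold-up time.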

Escherichia coli [11] = experiment: Antibacterial activity against Escherichia coli ATCC 25922 assessed as inhibition of visible growth after 24 hrs by broth microdilution method; type: functional; method in brief: as §1
[12] = Chemical stability of the compound in pH 1.5 hydrochloride solution at 1 ug/ml assessed as compound degradation after 8 weeks; type: physicochemical; conditions: buffer, pH 1.5, 1344 h, at 1 µg/mL
Pseudomonas aeruginosa [13] = experiment: Antibacterial activity against Pseudomonas aeruginosa ATCC 27853 assessed as inhibition of visible growth after 24 hrs by broth microdilution method; type: functional; method in brief: as §1
Staphylococcus aureus [14] = experiment: Antibacterial activity against linezolid-methicillin-resistant Staphylococcus aureus AOUC 0915 assessed as inhibition of visible growth after 24 hrs by broth microdilution method; type: functional
Method in brief: (§2)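 Broth microdilution per CLSI: strains grown 6 h in BHI broth, diluted in Mueller-Hinton II broth to 1 × 10^6 cfu/mL, mixed 1:1 with serial dilutions of compound in MHII (compounds dissolved in sterile water); aerobic incubation 37 °C, 24 h. MIC = lowest concentration with no visible growth. Tetracycline internal control; triplicate.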

[15] = Therapeutic index, ratio of HC50 for human erythrocytes to MIC for gentamycin-colistin-resistant Escherichia coli 288328; type: toxicity
Method in brief: (§3)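 TI = HC50/MIC. HC50: washed heparinized human erythrocytes (~20 vol % in PBS pH 7.4) mixed 1:1 with 1:2 serial compound dilutions in PBS, 1 h at 37 °C; supernatant A350 read; PBS and 0.2 vol % Triton X-100 as 0 and 100% lysis; HC50 by Hill logistic regression, mean of three replicates.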

Escherichia coli [16] = experiment: Antibacterial activity against gentamicin-colistin-resistant Escherichia coli 288328 assessed as inhibition of visible growth after 24 hrs by broth microdilution method; type: functional; method in brief: as §2
[17] = Therapeutic index, ratio of HC50 for human erythrocytes to MIC for linezolid-methicillin-resistant Staphylococcus aureus AOUC 0915; type: toxicity; method in brief: as §3
Cell membrane [18] = experiment: Induction of outer membrane permeabilization in gentamycin-colistin resistant Escherichia coli 288328 assessed as increase in fluorescence intensity at 8 ug/ml measured every 1 sec for 10 mins by NPN-probe based assay; type: subcellular; conditions: dose 8.0 µg/ml, in the assay text read “every 0.1 sec” for “every 1 sec”
Method in brief: (§4)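 Midlog E. coli (6 h growth, 10^8 cells/mL) washed, resuspended in PBS pH 7.2, held at 4 °C, used within 3 h; equilibrated 15 min at 25 °C. NPN 1 µM working plus compound 8 µg/mL working. Fluorescence ex 350/em 420 nm, read every 0.1 s for 10 min; rate constant from exponential rise-to-maximum fit; probe-only, buffer controls.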

Cell membrane [19] = experiment: Induction of inner membrane permeabilization in Escherichia coli ATCC 25922 assessed as increase in fluorescence intensity at 8 ug/ml measured every 1 sec for 10 mins by PI-probe based assay; type: subcellular; conditions: dose 8.0 µg/ml, in the assay text read “every 0.1 sec” for “every 1 sec”
Method in brief: (§5)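 Same washed midlog E. coli suspension (PBS pH 7.2, 10^8 cells/mL, 25 °C after 15 min equilibration). Propidium iodide 15 µM working with compound at 8 µg/mL working. Fluorescence ex 535/em 617 nm every 0.1 s over 10 min; rate constant from exponential rise-to-maximum fit; controls without cells or compound.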

Cell membrane [20] = experiment: Induction of outer membrane permeabilization in gentamycin-colistin resistant Escherichia coli 288328 assessed as rate constant by measuring NPN uptake at 8 ug/ml […]; conditions: dose 8.0 µg/ml
Cell membrane [21] = experiment: Induction of outer membrane permeabilization in Escherichia coli ATCC 25922 assessed as rate constant by measuring NPN uptake at 8 ug/ml measured every 1 sec for 10 mins; type: subcellular; conditions: dose 8.0 µg/ml, in the assay text read “every 0.1 sec” for “every 1 sec”; method in brief: as §4
Cell membrane [22] = experiment: Induction of inner membrane permeabilization in gentamycin-colistin resistant Escherichia coli 288328 assessed as increase in fluorescence intensity at 8 ug/ml measured every 1 sec for 10 mins by PI-probe based assay; type: subcellular; conditions: dose 8.0 µg/ml, in the assay text read “every 0.1 sec” for “every 1 sec”; method in brief: as §5
Cell membrane [23] = experiment: Induction of outer membrane permeabilization in Escherichia coli ATCC 25922 assessed as increase in fluorescence intensity at 8 ug/ml measured every 1 sec for 10 mins by NPN-probe based assay; type: subcellular; conditions: dose 8.0 µg/ml, in the assay text read “every 0.1 sec” for “every 1 sec”; method in brief: as §4
Cell membrane [24] = experiment: Induction of inner membrane permeabilization in gentamycin-colistin resistant Escherichia coli 288328 assessed as rate constant by measuring PI uptake at 8 ug/ml […]; conditions: dose 8.0 µg/ml
Cell membrane [25] = experiment: Induction of inner membrane permeabilization in Escherichia coli ATCC 25922 assessed as rate constant by measuring PI uptake at 8 ug/ml […]; conditions: dose 8.0 µg/ml
Pseudomonas aeruginosa [26] = experiment: microbe, parasite or virus in culture; conditions: ATCC 27853
Staphylococcus aureus [27] = experiment: Antibacterial activity against Staphylococcus aureus ATCC 29213; type: functional; method in brief: as §2
Escherichia coli [28] = experiment: Antibacterial activity against Escherichia coli ATCC 25922; type: functional; method in brief: as §2
Enterococcus faecalis [29] = experiment: Antibacterial activity against Enterococcus faecalis ATCC 29212; type: functional; method in brief: as §1
Enterococcus faecium [30] = experiment: Antibacterial activity against Enterococcus faecium ATCC 135562 by broth microdilution method; type: functional; method in brief: as §1
Staphylococcus aureus [31] = experiment: Antibacterial activity against Staphylococcus aureus ATCC 29213 by broth microdilution method; type: functional; method in brief: as §1
Escherichia coli [32] = experiment: Antibacterial activity against Escherichia coli ATCC 25922 by broth microdilution method

Compound | Activity (Staphylococcus aureus [1]) | MIC (Staphylococcus aureus [2]) | selectivity ratio [3] | MIC (Enterococcus faecalis [5]) | MIC (Enterococcus faecium [6]) | HC50 at 1 h [7] | selectivity ratio [8] | Retention_time [10] | MIC (Escherichia coli [11]) | MIC (Pseudomonas aeruginosa [13]) | MIC (Staphylococcus aureus [14]) | selectivity ratio [15] | MIC (Escherichia coli [16]) | selectivity ratio [17] | further results
CCCCCCCCNC(=O)CN(NC(=O)CCCCCCC)C(=O)CN.Cl | Active | 16 mg/L | 8.2 | 32 mg/L | 16 mg/L | 131 µg/mL | 8.2 | 17.8 min | 16 mg/L | 32 mg/L |  |  |  |  | Stabilty [4]: Stable; Stabilty [9]: Stable; Stabilty [12]: Stable
CCCCCCCCCCCCNC(=O)CN(NC(=O)c1ccccc1)C(=O)CN.Cl | Active | 4 mg/L | 49 | 4 mg/L | 4 mg/L | 195 µg/mL | 49 | 19.7 min | 4 mg/L | 64 mg/L | 4 mg/L | 49 | 4 mg/L | 49 | 
CCCCCCCCCCCCNC(=O)CN(NC(=O)C(C)(C)C)C(=O)CN.Cl | Active | 4 mg/L | 99 | 8 mg/L | 8 mg/L | 394 µg/mL | 49 | 19.8 min | 8 mg/L | 16 mg/L | 4 mg/L | 49 | 8 mg/L | 99 | Activity (Cell membrane [18]): Active; Activity (Cell membrane [19]): Active; Activity (Cell membrane [20]): 0.31 min⁻¹; Activity (Cell membrane [21]): 0.25 min⁻¹; Activity (Cell membrane [22]): Active; Activity (Cell membrane [23]): Active; Activity (Cell membrane [24]): 0.24 min⁻¹; Activity (Cell membrane [25]): 0.22 min⁻¹
CN(C)[C@@H]1C(O)=C(C(N)=O)C(=O)[C@@]2(O)C(O)=C3C(=O)c4c(O)cccc4[C@@](C)(O)[C@H]3C[C@@H]12 [TETRACYCLINE] |  |  |  |  |  |  |  |  |  |  |  |  |  |  | MIC (Pseudomonas aeruginosa [26]): 8 mg/L (≈ 18 µM); MIC (Staphylococcus aureus [27]): 0.12 mg/L (≈ 0.27 µM); MIC (Escherichia coli [28]): 0.5 mg/L (≈ 1.13 µM); MIC (Enterococcus faecalis [29]): 8 mg/L (≈ 18 µM)
H-GIGKFLKKAKKFGKAFVKILKK-NH2 [PEXIGANAN] |  |  |  |  |  |  |  |  |  |  |  |  |  |  | MIC (Enterococcus faecium [30]): 64 mg/L; MIC (Staphylococcus aureus [31]): 8 mg/L; MIC (Escherichia coli [32]): 16 mg/L
